Data set [1] is described as follows: In vitro FLS cell toxicity assay. Type of data set: cell-based. Particulars: Sprague Dawley, rat. A digest of the protocol: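 FLS cells from adjuvant-arthritic rat joints, in MEM with 10 % fetal calf serum at 37 °C and 5 % CO2, were seeded at 1.0×10^5/well and grown overnight. Cells were treated with six concentrations for 48 h, then given 20 µl MTT (5 mg/ml) for 4 h. Formazan was dissolved in DMSO and A490 read. Viability is relative to untreated cells, in triplicate; IC50 was read from the curves.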

The target in data set [2] is T1, COX-1 (ovine) (Ovis aries, UniProt P05979).
T1 sequence (P05979 25-600): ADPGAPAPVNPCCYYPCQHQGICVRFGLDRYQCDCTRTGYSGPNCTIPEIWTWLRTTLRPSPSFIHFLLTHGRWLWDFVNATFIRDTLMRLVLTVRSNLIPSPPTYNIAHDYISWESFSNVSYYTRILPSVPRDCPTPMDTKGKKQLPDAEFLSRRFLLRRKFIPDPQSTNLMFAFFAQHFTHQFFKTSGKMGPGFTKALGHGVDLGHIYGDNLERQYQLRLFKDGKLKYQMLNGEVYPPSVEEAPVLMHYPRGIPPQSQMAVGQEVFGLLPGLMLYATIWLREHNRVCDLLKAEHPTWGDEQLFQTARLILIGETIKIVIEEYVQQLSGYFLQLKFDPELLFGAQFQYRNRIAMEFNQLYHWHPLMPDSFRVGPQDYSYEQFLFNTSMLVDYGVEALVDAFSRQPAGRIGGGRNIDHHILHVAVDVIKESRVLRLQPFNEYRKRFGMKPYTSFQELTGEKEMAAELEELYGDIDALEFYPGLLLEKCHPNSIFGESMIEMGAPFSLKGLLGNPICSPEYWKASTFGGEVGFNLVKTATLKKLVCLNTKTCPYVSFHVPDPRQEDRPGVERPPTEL
Kind of data set: COX Fluorescent Inhibitor Screening Assay, COX-1. In kind it is biochemical. A digest of the protocol:
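The kit's peroxidase read-out was used: PGG2 converts ADHP to resorufin, read at excitation 530-540 nm and emission 585-595 nm. Ovine COX-1 was mixed with inhibitor, heme, fluorometric substrate and assay buffer. Arachidonic acid started the reaction, and plates were read exactly 2 min later at room temperature. No-enzyme blanks and no-inhibitor controls were included, and each compound was run in triplicate.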

Data set [3] deals with IL-1 and TNFα production by FLS cells. The data set is described as follows: Determination of IL-1 and TNF-α in FLS cell supernatants. Type of data set: cell-based, rat. Particulars: 0.355 mg/ml, 48 h, compared with the untreated control group. A digest of the protocol: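 Rat FLS cells, isolated from synovial tissue of adjuvant-arthritic rats, were seeded at 1×10^5/well in MEM with 10 % fetal calf serum (37 °C, 5 % CO2) and grown overnight. They were then exposed to test compound at 0.355 mg/ml for 48 h. Supernatant cytokines were measured by ELISA against untreated cells, in triplicate (n = 3), with one-way ANOVA.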

The nature of data set [4]: In vitro release profile. Type of data set: physicochemical. Particulars: non-gelled solution controls, 37 °C, PBS pH 7.4, dialysis bags. In a few lines:
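Samples of 200 μL at 4 mg/ml (gels, non-gelled conjugate solutions and parent drug) were dialysed (MWCO 800-1000) against PBS pH 7.4 at 37 °C. The 200 μL release medium was sampled and refreshed at set times. Released conjugate was quantified by C18 HPLC (30 °C; acetonitrile/0.1 % TFA gradient; 1.0 mL/min) at 260 nm.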

Data set [5] relates to FLS cells. The data set is described as follows: Apoptosis detection in FLS cells. Type of data set: cell-based, rat. Particulars: all at 0.4 mg/ml Ket, 48 h, versus untreated groups. In a few lines: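 FLS cells were taken from arthritis-affected rat joints and grown in MEM with 10 % fetal calf serum at 37 °C under 5 % CO2. Cells were seeded at 1 × 10^6 per well, grown overnight, and exposed to the test compound (0.016-0.71 mg/ml) for 48 h. They were then trypsinised, washed, and resuspended at ∼1×10^6 cells/mL in annexin-binding buffer. Alexa Fluor 488 annexin V and PI were added for 15 min at room temperature before immediate flow cytometry.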

In brackets after ≈: the same amount, converted by molar mass.

Experimental findings from publication PMC5485419 (Theranostics, 2017) are described below.

As usually defined, the IC50 is the point on the concentration scale where inhibition reaches its midpoint. Lower therefore signals higher potency. For the compound `C[C@H](C(=O)O)c1cccc(C(=O)c2ccccc2)c1` [(S)-Ket, (S)-Ketoprofen], in data set [1], the IC50 at 48 h stood at 159 µg/mL (≈ 625 µM). For the same compound, it took 5.1 µM to reach half-maximal inhibition in data set [2] (IC50). For the same compound, in data set [3], the “IL-1 production by FLS cells” value was “trace amounts” and the “TNFα production by FLS cells” value was “comparatively lower amount”. Further, in data set [4], the “Time of drug release from solution” value is “within a few hours”. Moreover, the “Extent of apoptosis in FLS cells” value in data set [5] is listed as “greater degree of cell death than untreated groups”.
